Measurements pooled from the literature.
Lines come from different studies, so protocols differ.
MAOB: Amine oxidase [flavin-containing] B (MAOB, Homo sapiens, UniProt P27338)
Adora1: Adenosine receptor A1 (Adora1, Rattus norvegicus, UniProt P25099)
CA9: Carbonic anhydrase 9 (CA9, Homo sapiens, UniProt Q16790)
EDNRB: Endothelin receptor type B (EDNRB, Homo sapiens, UniProt P24530)
KCNU1: KCNU1 (Homo sapiens, UniProt A8MYU2)
SIRT5: NAD-dependent protein deacylase sirtuin-5, mitochondrial (SIRT5, Homo sapiens, UniProt Q9NXA8)
CHRM4: Muscarinic acetylcholine receptor M4 (CHRM4, Homo sapiens, UniProt P08173)

Cc1cc([N+](=O)[O-])ccc1NC(=O)c1cc(Cl)ccc1O — inhibition (MAOB; enzyme activity, inhibitor; 1 µM, 20 min): 5%
CC(C)N1CCCn2c1nc1c2c(=O)n(C)c(=O)n1C — inhibition (Adora1; ligand displacement, radioligand; 25 µM, cell membranes): 38%
CCOC(=O)C1CSc2[nH]c(=O)sc2C1c1cn(-c2ccccc2)nc1-c1ccc(Br)cc1 (stereo not shown) — inhibition (CA9; enzyme activity, inhibitor; 100 µM): 91.6%
O=C(Nc1cc(Cl)cc(Cl)c1)c1cc(Cl)ccc1O — inhibition (MAOB; enzyme activity, inhibitor; 1 µM, 20 min): 0%
O=C(c1ccc(F)cc1)N(Cc1ccccc1)C1CCCCC1 — inhibition (EDNRB; cell-free assay; 10 µM): 3%
CCOc1ccc(C(=O)Nc2ccc([N+](=O)[O-])cc2Cl)cc1OCC — inhibition (MAOB; enzyme activity, inhibitor; 1 µM, 20 min): 34%
N#CC1CSc2[nH]c(=O)sc2C1c1cn(-c2ccccc2)nc1-c1ccc(Br)cc1 (stereo not shown) — inhibition (CA9; enzyme activity, inhibitor; 10 nM): 28.9%
CCC(C)N1CCCn2c1nc1c2c(=O)n(C)c(=O)n1C (stereo not shown) — inhibition (Adora1; ligand displacement, radioligand; 25 µM, cell membranes): 40%
N=c1n(CCN2CCCCC2)c2ccccc2n1CC(O)c1cccc(Br)c1 (stereo not shown) — inhibition (KCNU1; ion current, inhibitor, patch clamp; HEK293; 10 µM): 17%
CCOC(=O)C1CSc2[nH]c(=O)sc2C1c1cn(-c2ccccc2)nc1-c1ccccc1 (stereo not shown) — inhibition (CA9; enzyme activity, inhibitor; 10 µM): 75.5%
O=C(Nc1ccccc1)c1ccc2c(c1)OCO2 — inhibition (MAOB; enzyme activity, inhibitor; 1 µM, 20 min): 80%
CN(C)C1CCN(CC#Cc2nn(C3CCCC3)c3nc(NCc4ccccc4)ncc23)C1 (stereo not shown) — inhibition (Serine/threonine-protein kinase 26 (STK26, Homo sapiens, UniProt Q9P289); enzyme activity, inhibitor, FRET; 10 µM): 78%
CC(C)CC(C)N1CCCn2c1nc1c2c(=O)n(C)c(=O)n1C (stereo not shown) — inhibition (Adora1; ligand displacement, radioligand; 25 µM, cell membranes): 30%
O=C(Nc1ccccc1Cl)c1ccc([N+](=O)[O-])cc1Cl — inhibition (MAOB; enzyme activity, inhibitor; 1 µM, 20 min): 6%
CCOC(=O)C1CSc2[nH]c(=O)sc2C1c1cn(-c2ccccc2)nc1-c1ccc(Cl)cc1 (stereo not shown) — inhibition (CA9; enzyme activity, inhibitor; 10 µM): 86.3%
COc1ccc(C=NNC(=O)Cn2cnc3ccccc32)c(O)c1 — inhibition (MAOB; enzyme activity, inhibitor, fluorescence; 1 µM): 65%
CCOC(=O)C1CSc2[nH]c(=O)sc2C1c1cn(-c2ccccc2)nc1-c1ccc(C)cc1 (stereo not shown) — inhibition (CA9; enzyme activity, inhibitor; 0.1 µM): 35.5%
O=C(Nc1ccc(S(=O)(=O)N2CCC(Cl)CC2)cc1)c1ccc([N+](=O)[O-])o1 — inhibition (EDNRB; ligand displacement, radioligand; 10 µM): 3%
O=C(c1ccc(Cl)cc1)N(Cc1ccccc1)C1CCCCC1 — inhibition (Beta-1 adrenergic receptor (ADRB1, Homo sapiens, UniProt P08588); cell-free assay; 10 µM): -27.9%
Cc1ccc(-c2nn(-c3ccccc3)cc2C2c3sc(=O)[nH]c3SC3C(=O)N(c4ccccc4)C(=O)C32)cc1 (stereo not shown) — inhibition (CA9; enzyme activity, inhibitor; 10 µM): 77.9%
Cc1ccc(C(=O)Nc2ccc(S(=O)(=O)O)c3cc(S(=O)(=O)O)cc(S(=O)(=O)O)c23)cc1NC(=O)c1cccc(NC(=O)Nc2cccc(C(=O)Nc3cc(C(=O)Nc4ccc(S(=O)(=O)O)c5cc(S(=O)(=O)O)cc(S(=O)(=O)O)c45)ccc3C)c2)c1 — inhibition (SIRT5; enzyme activity, inhibitor; 100 µM): 85%
O=C1NC(=S)C(=Cc2cn(-c3ccccc3)nc2-c2ccc(Br)cc2)S1 — inhibition (CA9; enzyme activity, inhibitor; 1 µM): 66.2%
CCCC(C)N1CCCn2c1nc1c2c(=O)n(C)c(=O)n1C (stereo not shown) — inhibition (Adora1; ligand displacement, radioligand; 25 µM, cell membranes): 19%
CCOC(=O)C1CSc2[nH]c(=O)sc2C1c1cn(-c2ccccc2)nc1-c1ccc(OC)cc1 (stereo not shown) — inhibition (CA9; enzyme activity, inhibitor; 1 µM): 71.4%
O=C(Nc1ccc(Br)cc1)c1ccccn1 — inhibition (MAOB; enzyme activity, inhibitor; 1 µM, 20 min): 85%
CCN(CC)CCNC(=O)C1CCN(c2ccc3nnc(-c4cccc(C)c4)n3n2)CC1 — inhibition (KCNU1; ion current, inhibitor, patch clamp; HEK293; 10 µM): 62%
COc1cc(NC(C)=O)c(Cl)cc1C(=O)Nc1nccs1 — inhibition (CHRM4; cell-free assay; 10 µM): 16.7%
CCN(Cc1ccccc1C(F)(F)F)C(=O)C1CCN(S(=O)(=O)c2ccc3[nH]ncc3c2)CC1 — inhibition (EDNRB; ligand displacement, radioligand; 10 µM): 8%
COc1cc(-c2cc(-c3ccc(N4CCNCC4)cc3)cnc2C)cc(OC)c1OC — inhibition (Dual specificity tyrosine-phosphorylation-regulated kinase 4 (DYRK4, Homo sapiens, UniProt Q9NR20); enzyme activity, inhibitor; 1 µM): 1%
O=C(Nc1ccc([N+](=O)[O-])cc1Cl)c1ccccc1 — inhibition (MAOB; enzyme activity, inhibitor; 1 µM, 20 min): 25%
CCCNc1nc2ccccc2n1Cc1ccc(Cl)cc1 — inhibition (CHRM4; ligand displacement; 10 µM): -7.49%
Oc1cccc(Nc2nc(-c3ccc(F)cc3F)cs2)c1 — inhibition (CHRM4; cell-free assay; 10 µM): -2.9%
COc1cc([N+](=O)[O-])ccc1NC(=O)c1ccccc1 — inhibition (MAOB; enzyme activity, inhibitor; 1 µM, 20 min): 14%
Cc1ccc(C(=O)Nc2ccc(S(=O)(=O)O)c3cc(S(=O)(=O)O)cc(S(=O)(=O)O)c23)cc1NC(=O)c1cccc(NC(=O)Nc2cccc(C(=O)Nc3cc(C(=O)Nc4ccc(S(=O)(=O)O)c5cc(S(=O)(=O)O)cc(S(=O)(=O)O)c45)ccc3C)c2)c1 — inhibition (SIRT5; enzyme activity, inhibitor; 1 mM): > 60%
